According to article PMC7906590 (ACS Omega, 2021):

Tests used:
[1] = Photostability of solution, HPLC purity after 1 h of light exposure; type: physicochemical; conditions: 1 h light exposure
Method in brief: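 Test compound dissolved in acetonitrile–potassium dihydrogen phosphate solution. A reference solution was kept in the dark, and a second sample was exposed to light for 1 h. Purity of each was determined by HPLC with DAD detection.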

[2] = biological target: adenosine A2A (hADORA2A) receptor (Homo sapiens, UniProt P29274); test: cAMP ELISA in NECA/ADA-stimulated hADORA2A-HEK293 cells; type: cell-based
Chain of adenosine A2A (hADORA2A) receptor (P29274 whole entry): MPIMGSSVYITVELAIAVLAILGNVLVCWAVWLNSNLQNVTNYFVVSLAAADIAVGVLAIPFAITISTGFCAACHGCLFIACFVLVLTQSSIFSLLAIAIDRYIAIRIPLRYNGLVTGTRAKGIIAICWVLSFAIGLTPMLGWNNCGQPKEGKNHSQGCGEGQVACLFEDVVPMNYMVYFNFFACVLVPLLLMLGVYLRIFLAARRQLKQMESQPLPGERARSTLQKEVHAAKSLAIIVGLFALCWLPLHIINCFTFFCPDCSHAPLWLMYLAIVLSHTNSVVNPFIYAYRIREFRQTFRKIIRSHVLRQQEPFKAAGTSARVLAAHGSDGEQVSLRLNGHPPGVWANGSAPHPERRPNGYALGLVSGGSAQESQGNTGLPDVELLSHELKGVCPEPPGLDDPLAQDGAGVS

Structure (SMILES)	isomerization after 1 h of light exposure [1]	IC50 [2] [µM]
CCn1c(=O)c2c(nc(/C=C/c3ccc(OC)c(OC)c3)n2C)n(CC)c1=O [Istradefylline, istradefylline]	about 1/3	
Nc1ncnc2[nH]c(/C=C/c3ccccc3)nc12 [II-1-1, (E) -8-styryl-9H-purine-6-amine]		> 421
